Tests used:
[1] = tested on: human; test: concentration in blood after dosing
How it was run: (§1)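 Points were largely digitised from plot screenshots with WebPlotDigitizer or otherwise copied from tables, and they remain in the units each source reported. They come from published in vivo toxicokinetic studies and two structured collections. Sampling and analytical methods follow each source and were often not reported.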

[2] = tested on: Rat; test: concentration in brain after dosing; conditions: 1 h; dosed: Potassium Perfluorobutane Sulfonate; 20 mg/kg; oral; Male; Harlan Sprague Dawley
[3] = tested on: Rat; test: concentration in plasma after dosing; conditions: dosed: Potassium Perfluorobutane Sulfonate, 4 mg/kg, oral, Male, Harlan Sprague Dawley
[4] = tested on: Rat; test: concentration in plasma after dosing; conditions: 1.5 h; dosed: Potassium Perfluorobutane Sulfonate; 20 mg/kg; oral; Male; Harlan Sprague Dawley
[5] = tested on: Rat; test: concentration in plasma after dosing; conditions: dosed: Nitrite, 80 mg/kg, oral, Female, F344
[6] = tested on: Mouse; test: concentration in plasma after dosing; conditions: 10 min; dosed: 2-Hydroxy-4-methoxybenzophenone; 50 mg/kg; iv; Female; B6C3F1
[7] = tested on: Rat; test: concentration in plasma after dosing; conditions: dosed: 2-Hydroxy-4-methoxybenzophenone, 250 mg/kg, oral, Male, F344
[8] = tested on: Mouse; test: concentration in plasma after dosing; conditions: 10 min; dosed: 2-Hydroxy-4-methoxybenzophenone; 250 mg/kg; oral; Male; B6C3F1
[9] = tested on: Mouse; test: concentration in plasma after dosing; conditions: dosed: 2-Hydroxy-4-methoxybenzophenone, 100 mg/kg, oral, Female, B6C3F1
[10] = tested on: monkey; test: concentration in blood after dosing; conditions: dosed: methanol, inhalation, duration: 6 hr, male, Macaca mulatta
How it was run: as §1

[11] = tested on: Rat; test: concentration in liver after dosing; conditions: 0.5 h; dosed: Fluorotelomer alcohol 8+2; 24 mg/kg; oral; Male; Harlan Sprague Dawley
[12] = tested on: Rat; test: concentration in liver after dosing; conditions: 6 h; dosed: Fluorotelomer alcohol 8+2; 24 mg/kg; oral; Male; Harlan Sprague Dawley
[13] = tested on: Rat; test: concentration in brain after dosing; conditions: 12 h; dosed: Perfluorooctanoic acid; 80 mg/kg; oral; Female; Harlan Sprague Dawley
[14] = tested on: Rat; test: concentration in liver after dosing; conditions: 192 h; dosed: Perfluorooctanoic acid; 12 mg/kg; oral; Male; Harlan Sprague Dawley
[15] = tested on: Rat; test: concentration in kidney after dosing; conditions: 12 h; dosed: Perfluorooctanoic acid; 80 mg/kg; oral; Female; Harlan Sprague Dawley
[16] = tested on: Rat; test: concentration in kidney after dosing; conditions: 6 h; dosed: Perfluorooctanoic acid; 12 mg/kg; oral; Male; Harlan Sprague Dawley
[17] = tested on: Rat; test: concentration in plasma after dosing; conditions: dosed: 678-39-7, 12 mg/kg, iv, Male, F344
[18] = tested on: Rat; test: concentration in kidney after dosing; conditions: 0.5 h; dosed: Fluorotelomer alcohol 8+2; 80 mg/kg; oral; Female; Harlan Sprague Dawley
[19] = tested on: mouse; test: concentration in blood after dosing; conditions: dosed: benzo[a]pyrene, 15 mg/kg, oral, C57BL/6J
How it was run: as §1

CC(C)(C)O [tert-butyl alcohol]
[1], inhalation, duration: 4 hr
Conditions | concentration in blood [nM]
1.944 h, dosed: methyl tert-butyl ether, 4.5 ppm | 1930
1.995 h, dosed: methyl tert-butyl ether, 38.7 ppm | 22200
2.028 h, dosed: ethyl tert-butyl ether, 40.6 ppm | 12800
2.045 h, dosed: ethyl tert-butyl ether, 4.5 ppm | 1690
3.934 h, dosed: methyl tert-butyl ether, 4.5 ppm | 1730
3.985 h, dosed: methyl tert-butyl ether, 38.7 ppm | 17800
4.023 h, dosed: ethyl tert-butyl ether, 4.5 ppm | 1620
4.023 h, dosed: ethyl tert-butyl ether, 40.6 ppm | 11000
5.95 h, dosed: methyl tert-butyl ether, 4.5 ppm | 1580
6.001 h, dosed: methyl tert-butyl ether, 38.7 ppm | 12500
6.034 h, dosed: ethyl tert-butyl ether, 4.5 ppm | 1170
6.034 h, dosed: ethyl tert-butyl ether, 40.6 ppm | 9280
7.952 h, dosed: methyl tert-butyl ether, 4.5 ppm | 917
7.96 h, dosed: ethyl tert-butyl ether, 4.5 ppm | 1100
7.977 h, dosed: ethyl tert-butyl ether, 40.6 ppm | 8400
8.017 h, dosed: methyl tert-butyl ether, 38.7 ppm | 10000
9.972 h, dosed: ethyl tert-butyl ether, 4.5 ppm | 771
9.972 h, dosed: ethyl tert-butyl ether, 40.6 ppm | 6190
10.03 h, dosed: methyl tert-butyl ether, 38.7 ppm | 8310
11.93 h, dosed: ethyl tert-butyl ether, 4.5 ppm | 905
11.98 h, dosed: ethyl tert-butyl ether, 40.6 ppm | 5880
12.05 h, dosed: methyl tert-butyl ether, 38.7 ppm | 5730
18 s, dosed: methyl tert-butyl ether, 4.5 ppm | 2660
20 s, dosed: methyl tert-butyl ether, 38.7 ppm | 21800
23.91 h, dosed: ethyl tert-butyl ether, 40.6 ppm | 2670
23.99 h, dosed: methyl tert-butyl ether, 38.7 ppm | 1140
61 s, dosed: ethyl tert-butyl ether, 4.5 ppm | 1870
61 s, dosed: ethyl tert-butyl ether, 40.6 ppm | 14300

[1], dosed: methyl tert-butyl ether, oral
Conditions | concentration in blood [nM]
0.9669 h, 5 mg | 463
1.015 h, 15 mg | 1880
1.979 h, 15 mg | 1700
1.982 h, 5 mg | 430
2.968 h, 15 mg | 1580
2.972 h, 5 mg | 391
3.958 h, 15 mg | 1510
3.961 h, 5 mg | 370
5.915 h, 5 mg | 318
5.962 h, 15 mg | 1230
7.92 h, 5 mg | 290
7.966 h, 15 mg | 983
9.925 h, 5 mg | 236
9.97 h, 15 mg | 937
11.95 h, 15 mg | 806
12.01 h, 5 mg | 199
23.95 h, 15 mg | 268
23.99 h, 5 mg | 53.5

O=S(=O)([O-])C(F)(F)C(F)(F)C(F)(F)C(F)(F)F.[K+] [Potassium Perfluorobutane Sulfonate]
Conditions | concentration in brain [ng/g] | concentration in plasma [ng/mL]
[2] | 1030 | –
[4] | – | 70000

[3]
Conditions | concentration in plasma [ng/mL]
0.75 h | 14200
12 h | 2550

O=N[O-] [Nitrite]
[5]
Conditions | concentration in plasma [ng/mL]
6 h | 1700
10 min | 10800

COc1ccc(C(=O)c2ccccc2)c(O)c1 [2-Hydroxy-4-methoxybenzophenone]
Conditions | concentration in plasma [ng/mL]
[6] | 8410
[8] | 93.1

concentration in plasma [ng/mL]
Conditions | 0.25 h | 2 h | 2.5 min | 3 h | 4 h | 10 min
[7] | 318 | – | – | – | 48.1 | –
[9] | 81 | 4.58 | 15.3 | 5.05 | – | 37.3

CO [methanol]
[10]
Conditions | concentration in blood [ng/mL]
0.5142 h, 2000 ppm | 54500
0.5644 h, 1200 ppm | 35700
1.044 h, 1200 ppm | 31200
1.066 h, 2000 ppm | 52700
1.558 h, 1200 ppm | 31400
1.603 h, 2000 ppm | 47700
2.036 h, 1200 ppm | 27700
2.065 h, 2000 ppm | 39000
3.014 h, 1200 ppm | 21100
3.019 h, 2000 ppm | 40300
4.525 h, 1200 ppm | 14300
4.556 h, 2000 ppm | 24100
6.067 h, 2000 ppm | 16300
6.073 h, 1200 ppm | 10300
8.074 h, 2000 ppm | 9200
8.076 h, 1200 ppm | 7660
10 h, 1200 ppm | 7870
10.06 h, 2000 ppm | 7580
97 s, 1200 ppm | 38600
101 s, 2000 ppm | 65800

O=C(O)C(F)(F)C(F)(F)C(F)(F)C(F)(F)C(F)(F)C(F)(F)C(F)(F)F [Perfluorooctanoic acid]
Conditions | concentration in brain [ng/g] | concentration in kidney [ng/g] | concentration in liver [ng/g]
[11] | – | – | 300
[12] | – | – | 1350
[13] | 1280 | – | –
[14] | – | – | 51800
[15] | – | 67800 | –
[16] | – | 43100 | –
[18] | – | 284 | –

[17]
Conditions | concentration in plasma [ng/mL]
0.25 h | 102
24 h | 607

c1ccc2c(c1)cc1ccc3cccc4ccc2c1c34 [benzo[a]pyrene]
[19]
Conditions | concentration in blood [ng/mL]
0.4576 h | 68.9
0.4733 h | 61
0.9942 h | 148
1.01 h | 190
1.436 h | 196
1.452 h | 276
1.957 h | 239
1.989 h | 253
3.014 h | 282
3.046 h | 85
4.04 h | 258
4.072 h | 15.5
4.94 h | 8.52
5.934 h | 6.45
6.013 h | 252
9.028 h | 65.1
11.99 h | 18.4
14.99 h | 6.86

Reference: EPA's CvTdb concentration-time database
